Experimental data gathered from unrelated publications.
Cell line: HeLa
Effect on: cell growth or viability

Compound | assay | setting | IC50
COc1cccc2c1C(=O)c1c(O)c3c(c(O)c1C2=O)C[C@@](O)(C(=O)CO)C[C@@H]3O[C@H]1C[C@H](N)[C@H](O)[C@H](C)O1 | MTT | 24 h | 1.71 µg/mL
COc1cc(OC)c2c(=O)cc(-c3ccccc3Br)oc2c1 | MTT | 48 h | > 100 µM
COC(=O)CN=c1scc(-c2ccccc2)n1-c1ccccc1OC | MTT | 72 h | 2.97 µM
COc1cc(C(=O)Nc2cc(OC)c3ccccc3n2)nc(C(=O)Nc2cc(OC)c3ccccc3n2)c1 | ATP luminescence | 72 h | > 40 µM
COc1cc(OC)cc(C(=O)c2cc3c(-c4ccccc4)c(O)ccc3o2)c1 | – | – | 15 µM
OCCCC#CC#CCCCO | MTT | 24 h | 39.3 µg/mL
NCCOc1cc(NC(=O)c2cc(OCc3c[nH]nn3)cc(C(=O)Nc3cc(OCCN)c4ccccc4n3)n2)nc2ccccc12 | ATP luminescence | 72 h | 7.7 µM
COc1cccc(Oc2ccccc2NC(=O)CNC(=O)c2c(C)cc(C)cc2C)c1 | – | – | 6.5 µM
C=CCC[C@@H]1NC(=O)[C@H]2CCCN2C(=O)[C@H](Cc2ccccc2)NC(=O)C(C)(C)NC1=O | XTT | – | > 100 µM
C=CCNC1=C2C[C@@H](C)C[C@H](OC)[C@H](O)[C@@H](C)/C=C(\C)[C@H](OC(N)=O)[C@@H](OC)/C=C\C=C(/C)C(=O)NC(=CC1=O)C2=O | MTT | – | 0.159 µM
C[C@H](O)C(=O)CCCCCCC(=O)Nc1cccc(-c2cn(-c3ccccc3)nn2)c1 | XTT | – | 115 µM
CC(C)(C)Oc1ccc(CC2NC(=O)C(C(=O)NC(C(=O)NC3C(=O)N4C3SC(C)(C)C4C(=O)O)c3ccccc3)=C2O)cc1 (centres unmarked) | ATP luminescence | 48 h | 59.3 µg/mL
C#CCOc1cc(C(=O)Nc2cc(OCCCN)c3ccccc3n2)nc(C(=O)Nc2cc(OCCCN)c3ccccc3n2)c1 | ATP luminescence | 72 h | 3.6 µM
CC1(C)SC2C(NC(=O)C(NC(=O)C3=C(O)C(Cc4ccc(O)cc4)NC3=O)c3ccccc3)C(=O)N2C1C(=O)O (centres unmarked) | ATP luminescence | 48 h | 93.5 µg/mL
O=C(CCc1cccc2c1B(O)OC2)Nc1ccc(-c2ccccc2)cc1 | ATP luminescence | 72 h | > 31.6 µM
O=C(Nc1cc(OCCN2CCCC2)c2ccccc2n1)c1cc(Cl)cc(C(=O)Nc2cc(OCCN3CCCC3)c3ccccc3n2)n1 | ATP luminescence | 72 h | 4.7 µM
Cc1ccc(C#CC#Cc2ccc(C)cc2)cc1 | MTT | 24 h | 70.5 µg/mL
COc1ccnc(-c2cc(OC)ccn2)c1 | MTT | 48 h | > 50 µM
COc1cc(OC)c2c(=O)cc(-c3ccc(C(F)(F)F)cc3)oc2c1 | MTT | 48 h | > 100 µM
CC1(C)S[C@@H]2[C@H](NC(=O)[C@H](N)c3ccccc3)C(=O)N2[C@H]1C(=O)O | ATP luminescence | 48 h | 72.7 µg/mL
CCOC(=O)C#CC#CC(=O)OCC | MTT | 24 h | 13.2 µg/mL
Clc1ccnc2c1ccc1c(Cl)ccnc12 | MTT | 48 h | > 50 µM

Compound | assay | setting | IC50
C#CCOc1ccc(C(=O)c2cccc(NC(=O)CCc3cccc4c3B(O)OC4)c2)cc1 | ATP luminescence | 72 h | 1.33 µM
COc1cc(C)cc2oc(-c3ccccc3)cc(=O)c12 | MTT | 48 h | 82.5 µM
COc1cccc(C(=O)c2cc3c(-c4ccccc4)c(OC)ccc3o2)c1 | – | – | 5.4 µM
COc1cc(OC)c2c(=O)cc(-c3ccccc3Br)oc2c1-c1c(OC)cc(OC)c2c(=O)cc(-c3ccccc3Br)oc12 | MTT | 48 h | 10.4 µM
Cc1c(O)c(=O)ccn1-c1ccc(C(=O)O)cc1 | MTT | 72 h | 600 µM
Cc1ccc2c(Cl)cc(Cl)c(O)c2n1 | MTT | 48 h | > 100 µM
Nc1ccc(C#CC#Cc2ccc(N)cc2)cc1 | MTT | 24 h | 91.2 µg/mL
NCCCOc1cc(NC(=O)c2cc(Cl)cc(C(=O)Nc3cc(OCCCN)c4ccccc4n3)n2)nc2ccccc12 | ATP luminescence | 72 h | 0.7 µM
COC(=O)CN=c1scc(-c2ccccc2)n1-c1ccccc1[N+](=O)[O-] | MTT | – | 6.02 µM
COc1ccc(C(=O)O[C@@H]2CN3Cc4c(cc5c(c4OC)OCO5)[C@@]24C=C[C@H](OC)C[C@@H]34)cc1OC | WST-1 | 48 h | 4.8 µM
COc1cc(C)cc2oc(-c3ccc(N(C)C)cc3)cc(=O)c12 | MTT | 48 h | 24.2 µM
CC1(C)SC2C(NC(=O)C(NC(=O)C3=C(O)C4CCCN4C3=O)c3ccccc3)C(=O)N2C1C(=O)O (centres unmarked) | ATP luminescence | 48 h | 52.1 µg/mL
CC1(C)[C@@H](O)CC[C@]2(C)[C@H]3C(=O)C=C4[C@@H]5C[C@@](C)(C(=O)O)CC[C@]5(C)CC[C@@]4(C)[C@]3(C)CC[C@@H]12 | MTT | 48 h | 17.3 µM
COc1cc(OC)c2c(=O)cc(-c3ccccc3)oc2c1 | MTT | 48 h | 73.7 µM
CC1(C)SC2C(NC(=O)C(NC(=O)C3=C(O)C(Cc4ccc([N+](=O)[O-])cc4)NC3=O)c3ccccc3)C(=O)N2C1C(=O)O (centres unmarked) | ATP luminescence | 48 h | 133 µg/mL
COc1cc(OC)c2c(=O)cc(-c3ccc(Br)cc3)oc2c1-c1c(OC)cc(OC)c2c(=O)cc(-c3ccc(Br)cc3)oc12 | MTT | 48 h | 96.1 µM
O=C(Cn1ccnc1[N+](=O)[O-])NCc1ccccc1 | – | – | > 380 µM
COc1cccc(C(=O)O[C@@H]2CN3Cc4c(cc5c(c4OC)OCO5)[C@@]24C=C[C@H](OC)C[C@@H]34)c1 | WST-1 | 48 h | > 10 µM
COc1cc(OC)c2c(=O)cc(-c3cccc(Br)c3)oc2c1 | MTT | 48 h | 72 µM
COc1ccc(C(=O)c2cc3c(-c4ccccc4)c(O)ccc3o2)cc1 | – | – | 0.51 µM
CC(C)C1NC(=O)C(C(=O)NC(C(=O)NC2C(=O)N3C2SC(C)(C)C3C(=O)O)c2ccccc2)=C1O (centres unmarked) | ATP luminescence | 48 h | 59 µg/mL
CN(C)CCOc1cc(NC(=O)c2cc(Cl)cc(C(=O)Nc3cc(OCCN(C)C)c4ccccc4n3)n2)nc2ccccc12 | ATP luminescence | 72 h | 3.2 µM
